What was measured:
[1] = Oral bioavailability in rat; assay type: ADME, organism-based; settings: in vivo
How it was run: (§1)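 Male Sprague–Dawley rats, n=3 per study, in an iv/po crossover design. Dosed in aqueous solution with 1% DMSO and up to 20% hydroxypropyl-beta-cyclodextrin, 4 and 8 µmol/kg for iv and po. Lateral tail vein blood sampling. Plasma drug measured by LC/MS/MS, lower limit of quantification >10ng/mL.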

[2] = target: T1, C-X-C chemokine receptor type 1 (Homo sapiens, UniProt P25024); test: Concentration required to inhibit [125I]-IL-8 binding towards C-X-C chemokine receptor type 1 of human expressed in CHO cells; assay type: cell-based
T1 sequence (P25024 whole entry): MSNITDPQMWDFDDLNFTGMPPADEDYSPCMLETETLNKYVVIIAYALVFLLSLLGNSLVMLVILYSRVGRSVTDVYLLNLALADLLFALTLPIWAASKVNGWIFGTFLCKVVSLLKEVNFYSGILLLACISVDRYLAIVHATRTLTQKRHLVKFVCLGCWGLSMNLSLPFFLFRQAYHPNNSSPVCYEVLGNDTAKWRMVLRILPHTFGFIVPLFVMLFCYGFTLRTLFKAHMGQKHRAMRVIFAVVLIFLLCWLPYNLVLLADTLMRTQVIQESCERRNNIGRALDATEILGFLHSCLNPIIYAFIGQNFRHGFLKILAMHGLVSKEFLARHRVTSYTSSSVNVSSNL
How it was run: (§2)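 SPA binding on membranes from CHO cell lines expressing CXCR1 or CXCR2. Competition against radiolabeled human recombinant [125I]-IL-8 at 0.23nM. Values are the mean of three individual experiments.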

[3] = pKa value was determined; assay type: physicochemical
How it was run: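 pKa calculated in silico, not measured experimentally.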

[4] = target: T2, C-X-C chemokine receptor type 2 (Homo sapiens, UniProt P25025); test: Concentration required to inhibit [125I]IL-8 binding towards C-X-C chemokine receptor type 2 of human expressed in CHO cells; assay type: cell-based; how it was run: as §2
T2 sequence (P25025 whole entry): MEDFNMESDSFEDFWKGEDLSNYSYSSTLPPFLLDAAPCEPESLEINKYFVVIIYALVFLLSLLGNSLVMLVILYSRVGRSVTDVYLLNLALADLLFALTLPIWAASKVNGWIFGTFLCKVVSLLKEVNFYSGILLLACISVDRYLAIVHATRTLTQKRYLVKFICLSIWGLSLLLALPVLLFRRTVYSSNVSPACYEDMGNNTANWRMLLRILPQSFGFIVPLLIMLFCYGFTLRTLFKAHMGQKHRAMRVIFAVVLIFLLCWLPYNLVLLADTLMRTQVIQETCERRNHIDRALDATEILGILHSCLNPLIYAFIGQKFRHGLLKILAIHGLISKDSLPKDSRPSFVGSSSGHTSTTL

[5] = Plasma clearance in rat; assay type: ADME, organism-based; how it was run: as §1
[6] = In vitro intrinsic clearance of urea in rat liver microsomes in presence of UDPGA; assay type: ADME, Microsome
How it was run: (§3)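 Rat or human liver microsomes at 0.5mg microsomal protein/mL, run with or without UDPGA. Final compound 0.5–1 µM. Substrate loss followed by LC/MS/MS over a 30-min incubation. CLint taken from the slope of substrate disappearance versus time.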

[7] = In vitro intrinsic clearance of urea in human liver microsomes in presence of UDPGA; assay type: ADME, Microsome; how it was run: as §3
[8] = In vitro intrinsic clearance of urea in rat liver microsomes in absence of UDPGA; assay type: ADME, Microsome; how it was run: as §3
[9] = In vitro intrinsic clearance of urea in human liver microsomes in absence of UDPGA; assay type: ADME, Microsome; how it was run: as §3

bioavailability [1] [%]	IC50 [2] [nM]	pKa [3]	IC50 [4] [nM]	clearance [5] [mL/min/kg]	CL [6] [ml min-1 g-1 liver]	CL [7] [ml min-1 g-1 liver]	CL [8] [ml min-1 g-1 liver]	CL [9] [ml min-1 g-1 liver]	Structure (SMILES)
100	4320	6.19	12	23.4	–	–	–	–	CN(C)S(=O)(=O)c1c(Cl)ccc(NC(=O)Nc2ccccc2Br)c1O
67	30000	6.85	114	104	–	–	–	–	Cl.NCc1c(Cl)ccc(NC(=O)Nc2ccccc2Br)c1O
86	1370	6.12	7	16.1	5.3	1.5	1.5	0.74	NS(=O)(=O)c1c(Cl)ccc(NC(=O)Nc2ccccc2Br)c1O
6.6	–	8.24	906	323	–	–	–	–	O=C(Nc1ccc(Cl)cc1O)Nc1ccccc1Br
13	13400	7.24	63	73.6	–	–	–	–	O=C(Nc1ccccc1Br)Nc1ccc(Cl)c(Cl)c1O
3.6	6040	7.11	10	105	5.3	1.5	1.5	0.74	NC(=O)c1c(Cl)ccc(NC(=O)Nc2ccccc2Br)c1O

Source: ChEMBL document CHEMBL1137097, “Discovery of potent and orally bioavailable N,N'-diarylurea antagonists for the CXCR2 chemokine receptor” (Bioorg Med Chem Lett, 2004)
